Source: PubChem BioAssay
Results filed as inconclusive are left out.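 How the source made its calls, unless noted: active means cell viability at or below a set limit in both duplicate runs, the limit being the all-compound median minus 4 SD (cut at about 23% in these data, passing the limit was not always enough); inconclusive means no clear call, values can overlap the other calls; inactive means the rest.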

How the values were obtained:
[1] = S. cerevisiae growth inhibition in permissive medium (OD615), pilot counter-assay for S. cerevisiae lifespan shortening project, permissive growth control (AID 705;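 active means growth inhibition above 25% in both replicates, a cutoff set 3 SD above the mean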); conditions: OD615, 24 h, at 10 µM, stronger effect = higher value
Outline: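 Timing: 24 h exposure, 30 °C / Material: Saccharomyces cerevisiae strain carrying genetically modified DeaD replicative-lifespan system / Signal: OD at 615 nm / Compound: 10 µM single dose, 0.25% DMSO / Medium: SC raffinose/galactose permissive medium / Evaluation: reduction in yeast growth (OD615)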

[2] = S. cerevisiae growth inhibition in restrictive medium, OD615, pilot screen, restrictive growth control, yeast lifespan reduction project (AID 706;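 active means growth inhibition above a set limit, 3 SD over mean compound inhibition, in both replicates, cut at about 43% in these data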;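 further: modified DeaD lifespan yeast strain shifted to restrictive glucose medium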); conditions: OD615, 48 h, at 10 µM, stronger effect = higher value
Outline: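 System: Engineered S. cerevisiae DeaD strain | Detection: OD615 | Buffer or medium: CSMM-D glucose medium | Doses: 10 µM compound, 0.25% DMSO | Timing: 4 h pre-growth plus 48 h compound exposure, 30 °C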

[3] = doxorubicin toxicity protection in MRP-1 cells – H69AR cells, CellTiter-Glo, duplicate, MRP-1 activator project, pilot screen (AID 807;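 active means viability increase at or above a cutoff of the median across tested compounds plus 3 SD, cut at about 8.5% in these data, passing the limit was not always enough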;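 further: compound pretreatment 18-22 h then 72 h combined with doxorubicin; 0% = doxorubicin alone and 100% = vehicle without doxorubicin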); conditions: H69AR viability with doxorubicin, CellTiter-Glo luminescence; at 10 µM; stronger effect = higher value
[4] = viability of HCT116 without oncogenic beta-catenin – human colon tumor cells, pilot screen (AID 823); conditions: HCT116 beta-catenin knockout viability, CellTiter-Glo, 60 h; at 10 µM; stronger effect = lower value;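 further: 0% = wells killed by 20 µM Hyamine and 100% = untreated DMSO cell wells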
[5] = viability of PTEN-null HCT116 cells – cell-based, HCT116 clonal line, CellTiter-Glo, pilot screen (AID 824;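 active means viability at or below 27.92% in each of two runs, the all-compound median minus 4 SD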;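 further: 0% = 20 µM Hyamine control and 100% = vehicle cell control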); conditions: HCT116 PTEN-deleted viability, 60 h, at 10 µM, stronger effect = lower value
[6] = RAM pathway blockade in budding yeast – dse1pr::URA3 reporter, 5-FOA selection, pilot screen (AID 869;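 active means inhibition over a set limit, the all-compound mean plus 3 SD, in both replicate runs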;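 further: 0% = DMSO wells with no growth and 100% = 10 µM 1-NA-PP1 with full growth; RAM network block rescues cells from 5-FOA so hits raise OD615 growth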); conditions: S. cerevisiae dse1pr::URA3 5-FOA growth, OD615, 2 d; at 10 µM; stronger effect = higher value; strain carries analog-sensitive mutant Cbk1 kinase
[7] = RAM signaling pathway blockade in yeast – S. cerevisiae, Pdr1DBD-CYC8 efflux-inhibited sensitized strain, primary screen (AID 1298;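 active means RAM network inhibition above 8.4% in each of two replicates, 3 SD over the compound average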;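 further: 0% = DMSO untreated cells without growth and 100% = 10 µM 1-NA-PP1 full growth; higher means more yeast growth rescued from 5-FOA killing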); conditions: S. cerevisiae cbk1-as DSE1-URA3 strain, 5-FOA growth OD615, 2 d; at 50 µM; stronger effect = higher value

Cc1ccc2oc(=O)c3cc(C(=O)N4CCN(C(=O)c5ccco5)CC4)sc3c2c1
inactive: growth inhibition [1] -9.32% | growth inhibition [2] -1.79% | viability increase [3] -2.75% | viability [4] 102% | viability [5] 99.5% | inhibition [6] 2.8% | RAM network inhibition [7] 3.77%

CC1=CC(c2ccccc2)n2nc(NS(=O)(=O)c3ccc(C)cc3)nc2N1 (configuration not stated)
inactive: growth inhibition [1] -9.59% | growth inhibition [2] 5.79% | viability increase [3] -1.29% | viability [4] 100% | viability [5] 99.5% | inhibition [6] 0.09% | RAM network inhibition [7] 2.86%

Fc1cccc(Cl)c1CSc1nnnn1-c1ccc2c(c1)OCO2
inactive: growth inhibition [1] 3.1% | growth inhibition [2] 17.6% | viability increase [3] -5.87% | viability [4] 55.7% | viability [5] 46.4% | inhibition [6] 1.1% | RAM network inhibition [7] 10.2%

CN1CCN(C(=O)c2cc3c(s2)-c2ccccc2S(=O)(=O)C3)CC1
inactive: growth inhibition [1] -2.05% | growth inhibition [2] -0.515% | viability increase [3] -1.76% | viability [4] 103% | viability [5] 98.5% | inhibition [6] 1.8% | RAM network inhibition [7] 0.72%

COC(=O)c1cc(=O)nc2scc(C)n12
inactive: growth inhibition [1] -13% | growth inhibition [2] -18.9% | viability increase [3] -0.3% | viability [4] 103% | viability [5] 99.5% | inhibition [6] 0.885% | RAM network inhibition [7] 4.74%

O=C(Cn1ncc2c(=O)oc3ccccc3c21)N(Cc1ccco1)C1CCCCC1
inactive: growth inhibition [1] -4.29% | growth inhibition [2] -1.01% | viability increase [3] -4.59% | viability [4] 92.5% | viability [5] 94.6% | inhibition [6] 2.71% | RAM network inhibition [7] 5.12%

Cc1onc(-c2ccccc2Cl)c1C(=O)Nc1ccccc1C(N)=O
inactive: growth inhibition [1] -9.31% | growth inhibition [2] -29.5% | viability increase [3] -3.08% | viability [4] 90.2% | viability [5] 85.5% | inhibition [6] 0.895% | RAM network inhibition [7] 0.67%

CCOC(=O)C1=C(C)N(C)C(C)=C(C(=O)OCC)C1c1ccccn1
inactive: growth inhibition [1] -13.2% | growth inhibition [2] -14.6% | viability increase [3] -0.35% | viability [4] 96.2% | viability [5] 91.6% | inhibition [6] 1.98% | RAM network inhibition [7] 0.62%

COCCCN1C(=O)C(O)=C(C(=O)c2ccc(C)o2)C1c1cccc(Br)c1 (configuration not stated)
inactive: growth inhibition [1] -10.6% | growth inhibition [2] -3.15% | viability increase [3] -0.41% | viability [4] 106% | viability [5] 106% | inhibition [6] -0.2% | RAM network inhibition [7] 4.3%

COc1ccc(OCC(=O)Nc2ccccc2OC)cc1
inactive: growth inhibition [1] 11.4% | growth inhibition [2] 7.31% | viability increase [3] -4.87% | viability [4] 105% | viability [5] 101% | inhibition [6] 0.82% | RAM network inhibition [7] -2.32%

COc1ccc(CN2C(=O)CCC2(C)C(=O)NC2CCCC2)c(OC)c1 (configuration not stated)
inactive: growth inhibition [1] -5.04% | growth inhibition [2] -4.46% | viability increase [3] 0.91% | viability [4] 105% | viability [5] 101% | inhibition [6] 0.71% | RAM network inhibition [7] 2.04%

CCN(C(=O)COC(=O)C(Cc1ccccc1)N1C(=O)c2ccccc2C1=O)C1CCS(=O)(=O)C1 (configuration not stated)
inactive: growth inhibition [1] -4.4% | growth inhibition [2] -18.5% | viability increase [3] 0.46% | viability [4] 97.4% | viability [5] 99.5% | inhibition [6] 0.495% | RAM network inhibition [7] 2.8%

O=C(Cn1c(=O)oc2cc(S(=O)(=O)N3CCc4ccccc43)ccc21)N1CCCCC1
inactive: growth inhibition [1] -2.98% | growth inhibition [2] -7.46% | viability increase [3] -2.88% | viability [4] 98.1% | viability [5] 80.5% | inhibition [6] -0.125% | RAM network inhibition [7] 2.79%

CC(=O)N1CSCC1C(=O)N1CCN(c2ccc(N3CCOCC3)nn2)CC1 (configuration not stated)
inactive: growth inhibition [1] 5.2% | growth inhibition [2] 12.4% | viability increase [3] -0.66% | viability [4] 103% | viability [5] 95.1% | inhibition [6] 1.55% | RAM network inhibition [7] 0.26%

CC(=O)N1CC2(C)CN(C(C)=O)CC(C)(C1)C2=O
inactive: growth inhibition [1] -5.64% | growth inhibition [2] 2.83% | viability increase [3] -0.26% | viability [4] 101% | viability [5] 102% | inhibition [6] 1.9% | RAM network inhibition [7] -0.41%

CC(C)N(Cc1nc(-c2ccc(Cl)cc2)no1)C(=O)CCCN1C(=O)c2ccccc2C1=O
inactive: growth inhibition [1] -14.4% | growth inhibition [2] -15.6% | viability increase [3] 5.41% | viability [4] 104% | viability [5] 91.6% | inhibition [6] 1.4% | RAM network inhibition [7] 6.24%

Cn1c(SCC(=O)N2CCCCC2)nc2c([nH]c3ccccc32)c1=O
inactive: growth inhibition [1] -3.83% | growth inhibition [2] -3.68% | viability increase [3] -6.06% | viability [4] 61.4% | viability [5] 44% | inhibition [6] 2.85% | RAM network inhibition [7] 4.75%

COc1ccc(CCNC(=O)CCn2c(=O)oc3ccccc32)cc1
inactive: growth inhibition [1] -5.1% | growth inhibition [2] -14% | viability increase [3] -1.45% | viability [4] 109% | viability [5] 99.7% | inhibition [6] -0.205% | RAM network inhibition [7] 2.7%

COc1ccc(C2N3CC4(C)CN2CC(C)(C3)C4O)cc1 (configuration not stated)
inactive: growth inhibition [1] -17.7% | growth inhibition [2] -6.65% | viability increase [3] 0.42% | viability [4] 106% | viability [5] 97.2% | inhibition [6] 1.22% | RAM network inhibition [7] -0.16%

CC(=O)C1C(c2ccc(OC(F)F)cc2)NC(=O)NC1(O)C(F)(F)F (configuration not stated)
inactive: growth inhibition [1] 3.71% | growth inhibition [2] -6.05% | viability increase [3] 0.74% | viability [4] 107% | viability [5] 97.4% | inhibition [6] 0.31% | RAM network inhibition [7] 5.93%

CCc1cc2c(=O)c(Oc3ccccc3F)c(C)oc2c(CN(C)C)c1O
inactive: growth inhibition [1] -5.07% | growth inhibition [2] 9.37% | viability increase [3] -7.21% | viability [4] 95.2% | viability [5] 89.1% | inhibition [6] 3.73% | RAM network inhibition [7] 6.03%

CC(C)c1cc(C(=O)Nc2ccc3c(c2)OCO3)no1
inactive: growth inhibition [1] -13.7% | growth inhibition [2] 4.26% | viability increase [3] -4.63% | viability [4] 94.2% | viability [5] 92.8% | inhibition [6] 1.88% | RAM network inhibition [7] 3.88%

Cc1ccc(Cl)cc1NC(=O)Cn1cc2c(n1)CCCC2
inactive: growth inhibition [1] -3.65% | growth inhibition [2] 8.66% | viability increase [3] -2.72% | viability [4] 110% | viability [5] 97% | inhibition [6] -0.18% | RAM network inhibition [7] 0.23%

CCOC(=O)c1ccc(NS(=O)(=O)c2cc(-c3nnnn3CC)ccc2OC)cc1
inactive: growth inhibition [1] -0.78% | growth inhibition [2] -5.39% | viability increase [3] -2.01% | viability [4] 92.5% | viability [5] 90.2% | inhibition [6] 1.56% | RAM network inhibition [7] 6.36%

COC(=O)COC(=O)CC(CC(N)=O)c1ccccc1 (configuration not stated)
inactive: growth inhibition [1] -8.58% | growth inhibition [2] -0.775% | viability increase [3] -0.29% | viability [4] 95% | viability [5] 102% | inhibition [6] 2.13% | RAM network inhibition [7] 3.07%

CCN1C(=O)NC2C1N(S(C)(=O)=O)CCN2S(C)(=O)=O (configuration not stated)
inactive: growth inhibition [1] -1.72% | growth inhibition [2] 2.34% | viability increase [3] -0.57% | viability [4] 108% | viability [5] 92.1% | inhibition [6] 1.29% | RAM network inhibition [7] 4.02%

NC(=O)CC1NC(=O)c2ccccc21 (configuration not stated)
inactive: growth inhibition [1] -11.7% | growth inhibition [2] -6.05% | viability increase [3] 0.12% | viability [4] 91.7% | viability [5] 100% | inhibition [6] 1.28% | RAM network inhibition [7] 3.47%

O=S(=O)(NCc1csc(-c2cccnc2)n1)c1cccs1
inactive: growth inhibition [1] 5.38% | growth inhibition [2] -1.74% | viability increase [3] -0.79% | viability [4] 98% | viability [5] 90% | inhibition [6] 1.69% | RAM network inhibition [7] 1.3%

Cc1cc(C)nc(SCCCn2c(=O)[nH]c3ccccc32)n1
inactive: growth inhibition [1] -6.43% | growth inhibition [2] -7.19% | viability increase [3] 1.32% | viability [4] 99.9% | viability [5] 90.5% | inhibition [6] 1.02% | RAM network inhibition [7] 10.9%

OC(C#CCN1CCCC1)c1ccccc1 (configuration not stated)
inactive: growth inhibition [1] -1.08% | growth inhibition [2] -5.8% | viability increase [3] -0.22% | viability [4] 91.6% | viability [5] 98.8% | inhibition [6] 0.7% | RAM network inhibition [7] -0.43%

COc1ccc(NC(=O)c2cnc3ccccn3c2=O)cc1OC
inactive: growth inhibition [1] -5.08% | growth inhibition [2] 4.28% | viability increase [3] -0.04% | viability [4] 101% | viability [5] 91.3% | inhibition [6] 0.665% | RAM network inhibition [7] 1.96%

Cc1cc(C)cc(N(CC(=O)NC2CC3CCC2C3)S(C)(=O)=O)c1 (configuration not stated)
inactive: growth inhibition [1] -11.4% | growth inhibition [2] -10.6% | viability increase [3] -0.31% | viability [4] 90.4% | viability [5] 88% | inhibition [6] -0.04% | RAM network inhibition [7] 2.79%

O=C(NCC(c1cccnc1)N1CCN(c2ccccc2F)CC1)c1ccccc1 (configuration not stated)
inactive: growth inhibition [1] -9.54% | growth inhibition [2] -2.34% | viability increase [3] -4.21% | viability [4] 88.5% | viability [5] 82.4% | inhibition [6] 1.75% | RAM network inhibition [7] 1.21%

CC1=C(C#N)C(c2cccnc2)C2=C(CC(C)(C)CC2=O)N1 (configuration not stated)
inactive: growth inhibition [1] 1.49% | growth inhibition [2] -0.735% | viability increase [3] -2.91% | viability [4] 94.2% | viability [5] 99.6% | inhibition [6] 1.09% | RAM network inhibition [7] 3.92%

COc1ccc(OC)c(NC(=O)C2CCCNC2=O)c1 (configuration not stated)
inactive: growth inhibition [1] -6.08% | growth inhibition [2] -1.6% | viability increase [3] -1.67% | viability [4] 95.1% | viability [5] 94.5% | inhibition [6] 1.33% | RAM network inhibition [7] 1.33%

Cc1cc(OCC(=O)N(C)C)c2c(-c3ccccc3)cc(=O)oc2c1
inactive: growth inhibition [1] -3.89% | growth inhibition [2] 2.71% | viability increase [3] -3.03% | viability [4] 97.4% | viability [5] 94.7% | inhibition [6] 0.915% | RAM network inhibition [7] 5.21%
